Results taken from ChEMBL document CHEMBL4049430, “Indazole-6-phenylcyclopropylcarboxylic Acids as Selective GPR120 Agonists with in Vivo Efficacy” (J Med Chem, 2017).
Active and inactive are the calls of the source. The calls are words filed in the database; no cut-off is given here.

Key:
[1] = molecular target: T1, Free fatty acid receptor 4 (Homo sapiens) (UniProt Q5NUL3); assay: Agonist activity at human GPR120 expressed in CHO-FlpIn cells after 15 mins by DMR assay relative to control; assay type: cell-based
T1 sequence (whole entry): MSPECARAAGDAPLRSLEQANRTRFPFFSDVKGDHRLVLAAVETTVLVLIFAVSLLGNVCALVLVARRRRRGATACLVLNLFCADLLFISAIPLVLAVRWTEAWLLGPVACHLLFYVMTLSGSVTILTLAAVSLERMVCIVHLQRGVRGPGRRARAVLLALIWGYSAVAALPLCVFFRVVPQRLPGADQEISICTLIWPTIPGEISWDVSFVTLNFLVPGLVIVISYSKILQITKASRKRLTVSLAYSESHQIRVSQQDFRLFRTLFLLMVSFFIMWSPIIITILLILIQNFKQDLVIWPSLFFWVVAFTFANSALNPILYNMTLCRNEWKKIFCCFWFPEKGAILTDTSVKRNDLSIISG
Outline: (§1)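 Cryopreserved CHO FlpIn cells stably expressing human or mouse GPR120 were seeded 48 h before assay, serum-starved for 24 h, then held 2 h in HBSS/20 mM HEPES/0.01% BSA (pH 7.4) with 0.5% DMSO. DMR was read over a 10 min baseline and for 15 min after addition. Runs were in duplicate, 10 points, 16 μM to 0.8 nM final, as % of maximal control agonist.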

[2] = molecular target: Free fatty acid receptor 1 (Mus musculus) (UniProt Q76JU9); assay: Agonist activity at mouse GPR40 expressed in HEK293 cells assessed as increase in intracellular calcium level after 5 mins by FLUO-4-AM dye-based FLIPR assay relative to control; assay type: functional, cell-based
Chain of Free fatty acid receptor 1 (Mus musculus) (Q76JU9 whole entry): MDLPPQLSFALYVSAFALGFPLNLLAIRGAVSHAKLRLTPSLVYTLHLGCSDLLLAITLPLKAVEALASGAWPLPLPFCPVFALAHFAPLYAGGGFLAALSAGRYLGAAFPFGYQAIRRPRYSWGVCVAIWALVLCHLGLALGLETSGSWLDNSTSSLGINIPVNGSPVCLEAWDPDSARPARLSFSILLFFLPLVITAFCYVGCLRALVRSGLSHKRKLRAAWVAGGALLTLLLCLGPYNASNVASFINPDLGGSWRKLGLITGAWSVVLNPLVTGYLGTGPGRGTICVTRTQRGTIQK
Outline: (§2)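 HEK293s cells stably expressing mouse GPR40 were seeded 24 h before assay and loaded for 1 h with calcium 3/Fluo-4 AM in HBSS, 20 mM HEPES, 0.01% BSA, 2.5 mM probenecid, pH 7.4. FLIPR Tetra took 10 baseline reads, then read for 5 min after addition. Runs were in duplicate, 9 points, 100 μM to 7 nM final, as % of maximal eladic acid control.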

[3] = Octanol-buffer partition coefficient, log D of the compound at pH 7.4 after 30 mins by LC-UV based shake-flask method
[4] = molecular target: Free fatty acid receptor 1 (Mus musculus, UniProt Q76JU9); assay: Agonist activity at mouse GPR40 expressed in HEK293 cells assessed as increase in intracellular calcium level after 5 mins by FLUO-4-AM dye-based FLIPR assay; assay type: functional, cell-based; outline: as §2
Chain of Free fatty acid receptor 1 (Q76JU9 whole entry): as above

[5] = molecular target: T2, Free fatty acid receptor 4 (Homo sapiens, UniProt Q5NUL3); assay: Agonist activity at human GPR120 expressed in CHO-FlpIn cells after 15 mins by DMR assay; assay type: cell-based; outline: as §1
T2 sequence (Q5NUL3 whole entry): T1 sequence (whole entry)

[6] = molecular target: T3, Free fatty acid receptor 4 (Mus musculus) (UniProt Q7TMA4); assay: Agonist activity at mouse GPR120 expressed in CHO-FlpIn cells after 15 mins by DMR assay relative to control; assay type: cell-based; outline: as §1
T3 sequence (whole entry): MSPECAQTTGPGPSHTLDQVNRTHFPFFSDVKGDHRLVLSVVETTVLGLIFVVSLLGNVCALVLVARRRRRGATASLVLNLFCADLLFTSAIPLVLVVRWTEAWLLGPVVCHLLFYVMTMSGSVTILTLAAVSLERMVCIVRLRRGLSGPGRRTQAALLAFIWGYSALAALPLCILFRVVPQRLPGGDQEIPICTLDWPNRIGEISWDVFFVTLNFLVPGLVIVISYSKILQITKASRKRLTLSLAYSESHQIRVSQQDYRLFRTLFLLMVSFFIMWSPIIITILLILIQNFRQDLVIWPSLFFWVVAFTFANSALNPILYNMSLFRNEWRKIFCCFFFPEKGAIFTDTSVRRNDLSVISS

[7] = molecular target: T4, Free fatty acid receptor 4 (Mus musculus, UniProt Q7TMA4); assay: Agonist activity at mouse GPR120 expressed in CHO-FlpIn cells after 15 mins by DMR assay; assay type: cell-based; outline: as §1
T4 sequence (Q7TMA4 whole entry): T3 sequence (whole entry)

[8] = Clearance in mouse at 2.5 mg/kg, iv after 24 hrs; assay type: ADME, organism-based; details: in vivo
[9] = Protein binding in mouse plasma assessed as unbound fraction after 24 hrs by equilibrium dialysis; assay type: ADME, cell-free
[10] = Volume of distribution at steady state in mouse at 2.5 mg/kg, iv after 24 hrs; assay type: ADME, organism-based; details: in vivo, read-out: Vdss
[11] = Oral bioavailability in mouse at 5 mg/kg after 24 hrs; assay type: ADME, organism-based; details: in vivo
[12] = Ratio of unbound drug level in mouse brain to blood at 5 mg/kg administered through oral gavage after 2 hrs; details: brain
[13] = Cmax in mouse at 5 mg/kg administered through oral gavage after 24 hrs; assay type: ADME, organism-based; set-up: dose 5 mg/kg, route oral; details: in vivo
[14] = Ratio of unbound drug level in wild-type mouse brain to blood at 100 mg/kg administered through oral gavage 30 mins prior to glucose challenge measured after 90 mins; details: brain
[15] = Ratio of drug level in mouse brain to blood at 5 mg/kg administered through oral gavage after 2 hrs; assay type: ADME, organism-based
Mus musculus = assay: Antidiabetic activity in GPR120 knockout mouse assessed as reduction in glucose excursion at 100 mg/kg administered through oral gavage 30 mins prior to glucose challenge measured after 90 mins by OGTT; assay type: functional, organism-based
Outline: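 OGTT used in-house C57BL/6J mice aged 10–11 weeks. GPR120 knockout and wild-type controls were bred in house, back-crossed onto C57BL/6J, and used at 9–10 weeks. Compound was given as a suspension: a concentrated stock was made at rt the day before and diluted on study day to the dosing concentrations.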

Compound	Efficacy [1]	Efficacy [2]	logD at 0.5 h [3]	EC50 [4]	EC50 [5]	also measured
Cc1nn(-c2ccccn2)c2cc(-c3ccc([C@H]4C[C@@H]4C(=O)O)cc3)ccc12 [listing 1 of 2 here]	95%	10%				
Cc1nn(-c2ccccn2)c2cc(-c3ccc(CCC(=O)O)cc3C#N)ccc12	80%	47%	2.2	6100 nM	2400 nM	
Cc1nn(-c2ccccn2)c2cc(-c3ccc(C(C)CC(=O)O)cc3)ncc12 (configuration not stated)	28%	50%		61000 nM	12000 nM	
O=C(O)CCc1ccc(-c2ccc3c(OCc4ccccc4)nn(-c4ccccn4)c3c2)cc1	2%	81%		1300 nM	> 17000 nM	
Cc1nn(-c2ccccn2)c2cc(-c3ccc(CCC(=O)O)cc3)ncc12	78%	86%	1.6	9200 nM	2600 nM	
Cc1nn(-c2ccccn2)c2cc(-c3cccc(CC(=O)O)c3)ccc12	3%				> 17000 nM	
N#Cc1nn(-c2ccccn2)c2cc(-c3ccc(CCC(=O)O)cc3)ccc12	87%	124%	3	2000 nM	4800 nM	
Cc1nn(-c2ccccn2)c2cc(-c3ccc([C@H]4C[C@H]4C(=O)O)cc3)ccc12 (racemic)	9%	81%		19000 nM	> 17000 nM	
Cc1nn(-c2ccccn2)c2cc(-c3ccc(CC(C)(C)C(=O)O)cc3)ccc12	79%	18%		> 100000 nM	4100 nM	
C[C@@H](Cc1ccc(-c2ccc3cnn(-c4ccccn4)c3c2)cc1)C(=O)O	100%	31%		3800 nM	4000 nM	
N#Cc1cc(-c2ccc(CCC(=O)O)cc2)cc2c1cnn2-c1ccccn1	78%	113%	2.2	19000 nM	2000 nM	
Cc1ccc(-n2nc(C)c3ccc(-c4ccc([C@H]5C[C@@H]5C(=O)O)cc4)cc32)cc1	100%	1%				clearance [8]: 9.6 mL/min/kg; fraction unbound at 24 h [9]: 0.0049; Vd [10]: 1.2 L/kg; Efficacy [6]: 91%; bioavailability [11]: 136%; Kp uu at 2 h [12]: 0.22; Cmax [13]: 7.9 µM; EC50 [7]: 510 nM; Kp uu at 1.5 h [14]: 0.27; Kp at 2 h [15]: 0.82; Activity (Mus musculus): inactive
Cc1cc(-c2ccc(CCC(=O)O)cc2)cc2c1cnn2-c1ccccn1	70%	82%	2.6	2600 nM	4600 nM	
Cc1nn(-c2ccccn2)c2cc(-c3ccc([C@@H]4C[C@H]4C(=O)O)cc3)ccc12	26%	2%		> 100000 nM	> 17000 nM	
Cc1nn(-c2ccccn2)c2cc(-c3cccc(CCC(=O)O)c3)ccc12	28%	0%		> 100000 nM	> 17000 nM	
C[C@H](Cc1ccc(-c2ccc3cnn(-c4ccccn4)c3c2)cc1)C(=O)O	88%	18%		> 100000 nM	4300 nM	
Cc1nn(-c2ccccn2)c2cc(-c3ccc([C@H]4C[C@@H]4C(=O)O)cc3)ccc12 (racemic) [listing 2 of 2 here]	87%	6%				
O=C(O)CCc1ccc(-c2ccc3cnn(-c4ccccn4)c3c2)cc1	114%	106%	2.4	4500 nM	990 nM	
Cc1nn(-c2ccccn2)c2cc(-c3ccc(CC(=O)O)cc3)ccc12	8%				> 17000 nM	

Further lines, with some results ahead:

Efficacy [1]	Efficacy [2]	logD at 0.5 h [3]	EC50 [4]	EC50 [5]	Compound	also measured
122%	96%	3.3	2600 nM	250 nM	COc1nn(-c2ccccn2)c2cc(-c3ccc(CCC(=O)O)cc3)ccc12	
			> 100000 nM	690 nM	Cc1nn(-c2ccccn2)c2cc(-c3ccc([C@H]4C[C@@H]4C(=O)O)cc3)ccc12 [listing 2 of 2 here]	
76%	12%	2.6	> 100000 nM	900 nM	Cc1ccc(-n2nc(C)c3cnc(-c4ccc([C@H]5C[C@@H]5C(=O)O)cc4)cc32)cc1	Efficacy [6]: 99%; EC50 [7]: 640 nM
			> 100000 nM	850 nM	Cc1nn(-c2ccccn2)c2cc(-c3ccc([C@H]4C[C@@H]4C(=O)O)cc3)ccc12 (racemic) [listing 1 of 2 here]	
107%	95%		1400 nM	640 nM	Cc1nn(-c2ccccn2)c2cc(-c3ccc(CCC(=O)O)cc3)ccc12	
100%	126%	2.8	2600 nM	470 nM	O=C(O)CCc1ccc(-c2cc(F)c3cnn(-c4ccccn4)c3c2)cc1	
128%	117%		2100 nM	260 nM	Cc1nn(-c2ccccn2)c2cc(-c3ccc(CCCC(=O)O)cc3)ccc12	
75%	93%	3.3	1100 nM	760 nM	CCc1nn(-c2ccccn2)c2cc(-c3ccc(CCC(=O)O)cc3)ccc12	
113%	105%	2.9	1500 nM	600 nM	Cc1nn(-c2ccccn2)c2cc(-c3ccc(CCC(=O)O)cc3F)ccc12	
82%	62%	2.4	8200 nM	720 nM	COc1cc(CCC(=O)O)ccc1-c1ccc2c(C)nn(-c3ccccn3)c2c1	
88%	14%	4.2	> 100000 nM	520 nM	Cc1ccc(-n2nc(C)c3c(F)cc(-c4ccc([C@H]5C[C@@H]5C(=O)O)cc4)cc32)cc1	Efficacy [6]: 112%; EC50 [7]: 540 nM
113%	102%	3.3	1200 nM	710 nM	Cc1nn(-c2ccccn2)c2cc(-c3ccc(CCC(=O)O)cc3Cl)ccc12	
115%	11%	> 4.2	> 100000 nM	78 nM	COc1nn(-c2ccc(C)cc2)c2cc(-c3ccc([C@H]4C[C@@H]4C(=O)O)cc3)cc(F)c12	clearance [8]: 0.4 mL/min/kg; fraction unbound at 24 h [9]: 0.0011; Vd [10]: 0.7 L/kg; Efficacy [6]: 176%; bioavailability [11]: 19%; Cmax [13]: 5 µM; EC50 [7]: 17 nM; Kp at 2 h [15]: 0.44
